ChEMBL document CHEMBL4041475, “Novel 2-arylazoimidazole derivatives as inhibitors of Trypanosoma cruzi proliferation: Synthesis and evaluation of their biological activity” (Eur J Med Chem, 2017)
The source made the active and inactive calls. The rule behind the calls is not given here.

Legend:
Trypanosoma cruzi [1] = assay: Trypanocidal activity against Trypanosoma cruzi TCC epimastigotes at 1 to 15 uM supplemented with fresh medium containing compound every 9 to 10 days by haemocytometric method; type: functional
How it was run: (§1)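 TCC strain epimastigotes grown at 28 °C in Diamond medium with haemin and 10% FBS. Seeded at 10×10⁶/mL in duplicate with 1, 5, 10 or 15 μM compound, alongside untreated cultures. Counted daily in a haemocytometer. Every ~9–10 days, re-diluted to 5×10⁶/mL in fresh compound-containing medium to start a new round.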

Trypanosoma cruzi [2] = assay: Trypanocidal activity against Trypanosoma cruzi RA tripamastigote bloodstream forms isolated from infected CF1 mouse blood after 24 hrs by haemocytometric method; type: functional
How it was run: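 RA strain bloodstream trypomastigotes taken from CF1 mouse blood at parasitaemia peak (day 5 p.i.) and diluted in medium to 1.5×10⁶/ml. Exposed in duplicate to 125–1000 μM compound at 4 °C for 24 h. Viable parasites counted in a haemocytometer; % lysis computed against untreated control. IC50 obtained from log %L against log concentration.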

Trypanosoma cruzi [3] = assay: Trypanocidal activity against Trypanosoma cruzi TCC epimastigotes assessed as parasite duplication time at 15 uM measured after 9 to 10 days (reference value: 2 day); type: functional; how it was run: as §1
Trypanosoma cruzi [4] = assay: Trypanocidal activity against Trypanosoma cruzi TCC epimastigotes assessed as maximal parasite density at 15 uM measured after 9 to 10 days by haemocytometric method (reference value: 45 10^6/ml); type: functional; how it was run: as §1
Trypanosoma cruzi [5] = assay: Trypanocidal activity against Trypanosoma cruzi TCC epimastigotes assessed as parasite duplication time at 1 to 15 uM supplemented with fresh medium containing compound every 9 to 10 days measured on third week; type: functional; how it was run: as §1
Trypanosoma cruzi [6] = assay: Trypanocidal activity against Trypanosoma cruzi TCC epimastigotes assessed as maximal parasite density at 1 to 15 uM supplemented with fresh medium containing compound every 9 to 10 days measured on third week by haemocytometric method; type: functional; how it was run: as §1
Trypanosoma cruzi [7] = assay: Trypanocidal activity against Trypanosoma cruzi TCC epimastigotes assessed as effect on parasite motility at 1 to 15 uM supplemented with fresh medium containing compound every 9 to 10 days measured on third week; type: functional; how it was run: as §1
Trypanosoma cruzi [8] = assay: Trypanocidal activity against Trypanosoma cruzi TCC epimastigotes assessed as effect on parasite viability at 1 to 15 uM supplemented with fresh medium containing compound every 9 to 10 days measured on third week by maximal parasite density; type: functional; how it was run: as §1
[9] = Cytotoxicity against mouse RAW cells assessed as reduction in cell viability after 24 hrs by MTT assay; type: cell-based
How it was run: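 RAW cells, 1x10⁵ per well, exposed to 125–1000 μM compound for 24 h at 37 °C, 5% CO₂; MTT added at 1.5 mg/mL final for 4 h, formazan dissolved in 1% SDS/0.01 M HCl, absorbance at 540 nm. CC50 obtained by linear regression of log OD against log concentration. Run in duplicate.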

Trypanosoma cruzi [10] = assay: Trypanocidal activity against Trypanosoma cruzi RA tripamastigote bloodstream forms infected in Balb/c mouse assessed as reduction in circulating parasite level in acute phase at 100 mg/kg, po administered on day 9 post infection for 5 consecutive days; type: functional, organism-based
How it was run: (§2)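 Balb/c males, 6–8 weeks, groups of six, infected i.p. with 100 RA strain bloodstream trypomastigotes. Oral dosing for 5 consecutive days once parasites were circulating, in 0.1 M PBS pH 7.2, with vehicle as negative control. Tail-vein blood (5 μl) diluted 1:10 in NH₄Cl/Tris lysis buffer and counted in a haemocytometer every other day.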

Trypanosoma cruzi [11] = assay: Trypanocidal activity against Trypanosoma cruzi RA tripamastigote bloodstream forms infected in Balb/c mouse assessed as reduction in parasitaemia at 100 mg/kg, po administered on day 9 post infection for 5 consecutive days measured on day 35 post infection relative to control; type: functional; set-up: scale not given: the % may be the effect or the level left; how it was run: as §2
Trypanosoma cruzi [12] = assay: Trypanocidal activity against Trypanosoma cruzi RA tripamastigote bloodstream forms infected in Balb/c mouse assessed as mouse survival at 100 mg/kg, po administered on day 9 post infection for 5 consecutive days measured daily during compound dosing up to 45 days post infection; type: functional
How it was run: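 Male Balb/c mice (6–8 weeks, groups of six) were infected intraperitoneally with 100 bloodstream trypomastigotes harvested from CF1 mice. Oral dosing at 100 mg/kg/day for five consecutive days began once circulating parasites were confirmed microscopically, on day 9 p.i. Drugs were suspended in 0.1 M PBS (pH 7.2), prepared fresh daily; vehicle served as negative control. Mortality was recorded daily to 45 days p.i.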

[13] = in the assay text read “day 18 post infection relative” for “day 35 post infection relative”

With `NC(CCCCNC(=O)Cn1ccnc1/N=N/c1ccc([N+](=O)[O-])cc1)C(=O)O` (configuration not stated) the Activity (Trypanosoma cruzi [1]) was “inactive”.
For `COc1ccc(/N=N/c2nccn2CC(=O)N2CCOCC2)c([N+](=O)[O-])c1`, the Activity (Trypanosoma cruzi [1]) was “inactive”.
In the case of `O=C(Cn1ccnc1/N=N/c1ccc(C(F)(F)F)cc1)NC1CCCCC1`, the Activity (Trypanosoma cruzi [1]) is reported as “inactive”.
With `CN(C)c1ccc(C(=C2C=CC(=[N+](C)C)C=C2)c2ccc(N(C)C)cc2)cc1` [GENTIAN VIOLET] the IC50 (Trypanosoma cruzi [2]) was 2.8 µM.
With `O=C(Cn1ccnc1/N=N/c1ccc([N+](=O)[O-])cc1)N1CCOCC1` the Activity (Trypanosoma cruzi [1]) was “inactive”.
For `COc1ccc(/N=N/c2nccn2CC(=O)NC2CCCCC2)c([N+](=O)[O-])c1`, the Activity (Trypanosoma cruzi [1]) was “inactive”.
Compound `O=C(Cn1ccnc1/N=N/c1ccc([N+](=O)[O-])cc1)N1CCCCC1` has a Time (Trypanosoma cruzi [3]) of 4 days, an Activity (Trypanosoma cruzi [4]) of 20 ×10⁶ /ml and a Time (Trypanosoma cruzi [5]) of 9 to 12 days. The Activity (Trypanosoma cruzi [6]) was 5 - 6 ×10⁶ /ml, the Activity (Trypanosoma cruzi [7]) was “Active” and the Activity (Trypanosoma cruzi [8]) was “Active”. For the same compound, the IC50 (Trypanosoma cruzi [2]) was 645 µM, the CC50 at 24 h [9] was 206 µM and the Activity (Trypanosoma cruzi [10]) was “Active”. It also gave an Activity (Trypanosoma cruzi [11]; [13]) of 71% and a survival at 100 mg/kg (Trypanosoma cruzi [12]) of 67%.
For `O=C(Cn1ccnc1/N=N/c1ccc(Cl)c(Cl)c1)N1CCCC1`, the Activity (Trypanosoma cruzi [1]) was “inactive”.
With `O=C(Cn1ccnc1/N=N/c1ccc(C(F)(F)F)cc1)N1CCCCC1` the Time (Trypanosoma cruzi [5]) was 9 to 12 days, the Activity (Trypanosoma cruzi [6]) was 5 - 6 ×10⁶ /ml and the Activity (Trypanosoma cruzi [7]) was “Active”. For the same compound, the Activity (Trypanosoma cruzi [8]) was “Active”, the IC50 (Trypanosoma cruzi [2]) was 1080 µM and the CC50 at 24 h [9] was 415 µM. The Activity (Trypanosoma cruzi [10]) was “Active”, the Activity (Trypanosoma cruzi [11]; [13]) was 60% and the survival at 100 mg/kg (Trypanosoma cruzi [12]) was 67%.
For `O=C(Cn1ccnc1/N=N/c1ccc(Cl)cc1)N1CCCCC1`, the Activity (Trypanosoma cruzi [1]) was “inactive”.
For `O=C(Cn1ccnc1/N=N/c1ccc(Cl)cc1)N1CCCC1`, the Activity (Trypanosoma cruzi [1]) was “inactive”.
For `O=C(Cn1ccnc1/N=N/c1ccc(C(F)(F)F)cc1)N1CCOCC1`, the Activity (Trypanosoma cruzi [1]) was “inactive”.
For `COc1ccc(/N=N/c2nccn2CC(=O)N2CCCCC2)c([N+](=O)[O-])c1`, the Activity (Trypanosoma cruzi [1]) was “inactive”.
In the case of `O=C(Cn1ccnc1/N=N/c1ccc([N+](=O)[O-])cc1)NC1CCCCC1`, the Activity (Trypanosoma cruzi [1]) is reported as “inactive”.
For `O=C(Cn1ccnc1[N+](=O)[O-])NCc1ccccc1` [BENZNIDAZOLE], the Time (Trypanosoma cruzi [3]) was 3 days, the Activity (Trypanosoma cruzi [4]) was 25 ×10⁶ /ml and the Activity (Trypanosoma cruzi [5]) was “Active”. The Activity (Trypanosoma cruzi [6]) was “Active”, the Activity (Trypanosoma cruzi [7]) was “Active” and the Activity (Trypanosoma cruzi [8]) was “Active”. The Activity (Trypanosoma cruzi [11]) was “Active” and the survival at 100 mg/kg (Trypanosoma cruzi [12]) was 100%.
With `O=C(Cn1ccnc1/N=N/c1ccc(C(F)(F)F)cc1)N1CCCC1` the Activity (Trypanosoma cruzi [1]) was “inactive”.
In the case of `O=C(Cn1ccnc1/N=N/c1ccc([N+](=O)[O-])cc1)N1CCCC1`, the Activity (Trypanosoma cruzi [1]) is reported as “inactive”.
